Assay [1] addresses T1, Nitric oxide synthase 3 (Bos taurus) (UniProt P29473).
T1 sequence (whole entry): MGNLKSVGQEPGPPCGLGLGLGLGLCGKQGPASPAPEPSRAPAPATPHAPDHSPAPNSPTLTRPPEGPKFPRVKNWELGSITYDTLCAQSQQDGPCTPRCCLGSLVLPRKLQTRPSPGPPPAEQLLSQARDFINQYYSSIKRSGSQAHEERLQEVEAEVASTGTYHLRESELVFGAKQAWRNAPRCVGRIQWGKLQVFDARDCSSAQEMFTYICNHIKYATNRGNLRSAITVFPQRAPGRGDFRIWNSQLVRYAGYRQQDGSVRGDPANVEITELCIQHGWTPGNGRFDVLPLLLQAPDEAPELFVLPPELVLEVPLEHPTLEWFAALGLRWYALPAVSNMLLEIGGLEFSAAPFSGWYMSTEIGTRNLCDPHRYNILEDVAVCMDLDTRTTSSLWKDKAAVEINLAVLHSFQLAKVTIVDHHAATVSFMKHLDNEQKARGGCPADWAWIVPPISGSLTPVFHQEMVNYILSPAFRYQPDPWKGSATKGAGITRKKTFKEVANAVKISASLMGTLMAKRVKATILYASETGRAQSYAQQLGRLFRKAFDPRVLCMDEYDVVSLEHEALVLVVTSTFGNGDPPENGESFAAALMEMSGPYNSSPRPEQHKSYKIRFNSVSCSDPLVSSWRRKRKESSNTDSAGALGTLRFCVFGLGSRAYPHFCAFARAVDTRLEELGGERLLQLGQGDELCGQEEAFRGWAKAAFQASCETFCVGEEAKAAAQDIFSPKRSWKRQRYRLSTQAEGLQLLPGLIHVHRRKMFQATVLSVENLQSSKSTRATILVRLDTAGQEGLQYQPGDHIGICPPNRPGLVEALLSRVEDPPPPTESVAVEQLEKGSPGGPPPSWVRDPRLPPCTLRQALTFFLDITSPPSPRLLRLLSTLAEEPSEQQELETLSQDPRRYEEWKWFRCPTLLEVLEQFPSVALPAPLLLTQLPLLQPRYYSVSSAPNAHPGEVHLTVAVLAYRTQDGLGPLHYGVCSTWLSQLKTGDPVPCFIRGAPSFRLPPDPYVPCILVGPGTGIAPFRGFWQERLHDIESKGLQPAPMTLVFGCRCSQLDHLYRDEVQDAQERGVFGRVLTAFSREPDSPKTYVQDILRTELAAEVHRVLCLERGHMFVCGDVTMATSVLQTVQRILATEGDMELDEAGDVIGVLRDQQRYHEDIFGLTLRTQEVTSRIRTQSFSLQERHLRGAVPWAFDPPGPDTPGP
In words: Inhibition of bovine eNOS assessed as nitric oxide-mediated oxidation of haemoglobin-A0 at 300 uM using L-arginine by haemoglobin capture assay. Put shortly: (§1)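 For eNOS (bovine) and nNOS (rat), inhibition was tested as the effect of compound on L-arginine turnover, by hemoglobin capture at 30 °C. Buffer was 100 mM HEPES (pH 7.5) with 1.0 mM CaCl₂, 600 unit/mL calmodulin, NADPH, 0.125 mg/mL ferrous hemoglobin-A₀ and H₄B. Reactions were started with enzyme, and hemoglobin-A₀ oxidation was read at 401 nm.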

The target of assay [2] is T2, Nitric oxide synthase, inducible (Mus musculus) (UniProt P29477).
T2 sequence (whole entry): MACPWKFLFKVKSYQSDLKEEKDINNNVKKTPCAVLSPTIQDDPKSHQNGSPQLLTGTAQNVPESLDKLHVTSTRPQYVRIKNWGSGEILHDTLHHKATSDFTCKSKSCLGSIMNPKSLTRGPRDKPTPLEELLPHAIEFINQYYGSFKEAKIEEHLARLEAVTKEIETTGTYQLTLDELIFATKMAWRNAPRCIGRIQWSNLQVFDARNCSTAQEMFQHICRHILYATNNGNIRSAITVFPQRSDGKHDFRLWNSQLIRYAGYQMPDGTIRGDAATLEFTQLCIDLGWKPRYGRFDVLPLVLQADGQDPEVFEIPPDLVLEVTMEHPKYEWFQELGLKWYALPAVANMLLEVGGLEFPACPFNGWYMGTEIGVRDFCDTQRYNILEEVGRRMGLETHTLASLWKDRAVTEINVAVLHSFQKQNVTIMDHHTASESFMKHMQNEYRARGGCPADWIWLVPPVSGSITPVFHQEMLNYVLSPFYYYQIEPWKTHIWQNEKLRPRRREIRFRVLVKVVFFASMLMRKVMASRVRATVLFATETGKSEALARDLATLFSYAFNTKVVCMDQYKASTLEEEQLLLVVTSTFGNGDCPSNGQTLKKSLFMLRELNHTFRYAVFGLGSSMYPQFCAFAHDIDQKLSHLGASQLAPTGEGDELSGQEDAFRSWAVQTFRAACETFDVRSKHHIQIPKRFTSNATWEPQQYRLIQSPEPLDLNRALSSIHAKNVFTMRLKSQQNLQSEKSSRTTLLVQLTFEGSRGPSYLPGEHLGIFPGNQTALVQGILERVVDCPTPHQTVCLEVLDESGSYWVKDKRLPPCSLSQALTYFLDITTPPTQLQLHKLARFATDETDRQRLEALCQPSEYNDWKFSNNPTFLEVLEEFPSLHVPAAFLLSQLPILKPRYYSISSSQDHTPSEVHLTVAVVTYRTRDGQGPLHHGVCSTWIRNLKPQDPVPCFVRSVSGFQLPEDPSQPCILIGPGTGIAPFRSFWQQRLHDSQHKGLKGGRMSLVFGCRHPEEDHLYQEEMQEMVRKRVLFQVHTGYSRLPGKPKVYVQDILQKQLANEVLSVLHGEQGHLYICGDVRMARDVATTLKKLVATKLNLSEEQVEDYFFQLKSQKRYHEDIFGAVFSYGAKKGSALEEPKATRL
Briefly: Inhibition of mouse iNOS assessed as nitric oxide-mediated oxidation of haemoglobin-A0 at 300 uM using L-arginine by haemoglobin capture assay. The procedure, abridged:
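Murine iNOS inhibition was measured against L-arginine as substrate in a hemoglobin capture assay at 30 °C, without calcium or calmodulin. The mix held NADPH, 0.125 mg/mL ferrous hemoglobin-A₀ and H₄B in 100 mM HEPES (pH 7.5). Enzyme addition initiated the reaction, and NO-mediated oxidation was monitored at 401 nm.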

Assay [3] addresses Nitric oxide synthase 1 (Rattus norvegicus) (UniProt P29476). In words: Inhibition of rat nNOS assessed as nitric oxide-mediated oxidation of haemoglobin-A0 at 300 uM using L-arginine by haemoglobin capture assay. Put shortly:
as §1

Assay [4] is described as follows: Selectivity ratio of km for bovine eNOS to km for mouse iNOS by Michaelis-Menten equation analysis.
Assay [5] can be described thus: Selectivity ratio of km rat nNOS to km mouse iNOS by Michaelis-Menten equation analysis.

This note sets out measurements from ChEMBL document CHEMBL1828615, “Synthesis of a series of 3,4-methanoarginines as side-chain conformationally restricted analogues of arginine” (Bioorg Med Chem, 2011).

Structures are written as SMILES.

Nitric oxide synthase 1 (Rattus norvegicus), sequence (P29476 whole entry): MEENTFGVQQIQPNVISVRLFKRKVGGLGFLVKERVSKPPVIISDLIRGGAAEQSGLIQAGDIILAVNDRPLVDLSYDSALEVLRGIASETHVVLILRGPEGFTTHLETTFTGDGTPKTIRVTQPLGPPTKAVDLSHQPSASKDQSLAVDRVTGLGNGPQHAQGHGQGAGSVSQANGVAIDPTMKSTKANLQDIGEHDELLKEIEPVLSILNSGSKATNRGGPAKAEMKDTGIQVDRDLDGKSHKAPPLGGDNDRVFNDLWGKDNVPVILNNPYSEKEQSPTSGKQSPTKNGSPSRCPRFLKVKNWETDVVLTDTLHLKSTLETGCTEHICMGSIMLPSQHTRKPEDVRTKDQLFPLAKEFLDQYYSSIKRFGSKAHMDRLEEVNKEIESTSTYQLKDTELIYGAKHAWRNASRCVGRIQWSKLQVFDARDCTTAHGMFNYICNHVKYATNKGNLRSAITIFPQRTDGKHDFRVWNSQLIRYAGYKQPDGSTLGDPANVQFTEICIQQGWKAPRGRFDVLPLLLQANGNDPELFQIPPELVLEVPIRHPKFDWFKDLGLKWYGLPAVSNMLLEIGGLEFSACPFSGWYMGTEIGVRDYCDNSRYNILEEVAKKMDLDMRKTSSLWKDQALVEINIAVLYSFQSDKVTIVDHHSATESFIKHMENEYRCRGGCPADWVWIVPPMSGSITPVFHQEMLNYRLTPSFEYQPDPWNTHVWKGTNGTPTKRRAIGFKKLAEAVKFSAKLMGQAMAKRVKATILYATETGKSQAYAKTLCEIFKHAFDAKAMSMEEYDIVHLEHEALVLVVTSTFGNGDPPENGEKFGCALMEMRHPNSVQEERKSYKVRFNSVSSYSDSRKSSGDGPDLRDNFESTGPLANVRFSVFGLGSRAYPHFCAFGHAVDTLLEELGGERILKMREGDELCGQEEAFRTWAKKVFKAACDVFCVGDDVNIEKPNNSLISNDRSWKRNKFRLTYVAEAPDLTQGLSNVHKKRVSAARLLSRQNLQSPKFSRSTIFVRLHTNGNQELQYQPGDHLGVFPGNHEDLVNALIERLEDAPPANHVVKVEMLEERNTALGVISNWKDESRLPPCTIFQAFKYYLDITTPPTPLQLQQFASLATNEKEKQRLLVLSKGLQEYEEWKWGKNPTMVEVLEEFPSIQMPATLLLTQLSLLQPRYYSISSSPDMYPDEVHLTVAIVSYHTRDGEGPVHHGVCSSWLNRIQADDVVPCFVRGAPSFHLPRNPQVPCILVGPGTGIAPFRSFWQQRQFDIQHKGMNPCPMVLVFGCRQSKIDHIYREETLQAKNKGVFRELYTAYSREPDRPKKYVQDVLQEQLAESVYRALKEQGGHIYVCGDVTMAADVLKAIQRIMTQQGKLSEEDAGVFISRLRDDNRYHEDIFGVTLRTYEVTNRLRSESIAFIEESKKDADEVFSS

A word on the inhibition: it is the change of the read-out against control, counted positive when it falls. Consider `N=C(N)NC[C@@H]1C[C@@H]1[C@@H](N)C(=O)O`, for which the inhibition in assay [1] was determined as 4%; in assay [2] it was 24%; in assay [3] it was 10%.

Regarding `N=C(N)NC[C@H]1C[C@H]1[C@H](N)C(=O)O`, the Ratio was found to be 3.6 in assay [4] and 2.3 in assay [5].

`N=C(N)NC[C@@H]1C[C@H]1[C@H](N)C(=O)O`: the inhibition in assay [1] came to 45%; in assay [2], 26%; in assay [3], 16%.

Take `N=C(N)NC[C@H]1C[C@H]1[C@@H](N)C(=O)O`: the values for the inhibition in assay [1], in assay [2] and in assay [3] were 27%, 14% and 30%, respectively.

`N=C(N)NC[C@H]1C[C@@H]1[C@H](N)C(=O)O`: the Ratio turned out to be 5.6 in assay [4] and 2.6 in assay [5].

For `N=C(N)NCCC[C@H](N)C(=O)O`, the values for the Ratio in assay [4] and in assay [5] were 8.6 and 3.5, respectively.

Take `N=C(N)NC[C@@H]1C[C@H]1[C@@H](N)C(=O)O`: the results for the inhibition in assay [1], in assay [2] and in assay [3] were 4%, 19% and 13%, respectively.

With `N=C(N)NC[C@@H]1C[C@@H]1[C@H](N)C(=O)O`, the inhibition in assay [1] is 16%; in assay [2], 22%; in assay [3], 30%.

`N=C(N)NC[C@H]1C[C@@H]1[C@@H](N)C(=O)O`: the inhibition in assay [1] was 23%; in assay [2], 19%; in assay [3], 5%.
